{"source": "ChEMBL document CHEMBL1122443", "about": "“Synthesis and antitumor evaluation of selected 5,6-disubstituted 1(2)H-indazole-4,7-diones” (1983)", "type_in_all_cases": "functional", "key": {"Mus musculus [1]": {"tested_on": "Mus musculus", "assay": "Anti tumor activity in mice bearing lymphocytic leukemia P-388 at 15 mg/kg", "summary_of_the_method": "(§1)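 Male BDF1 mice (20–23 g) inoculated ip with 1 × 10⁶ P-388 lymphocytic leukemia cells on day 0. Test agents were given ip once daily on days 1–14, with 0.05% Tween 80 as vehicle for treated and control groups. Read-out is %T/C, the mean days survived by treated over control. Values above 125% were counted as significant. 5-Fluorouracil was the positive control.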"}, "Mus musculus [2]": {"tested_on": "Mus musculus", "assay": "Anti tumor activity in mice bearing lymphocytic leukemia P-388 at 12 mg/kg", "summary_of_the_method": "as §1"}, "Mus musculus [3]": {"tested_on": "Mus musculus", "assay": "Anti tumor activity in mice bearing lymphocytic leukemia P-388 at 1 mg/kg", "summary_of_the_method": "(§2)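 Male BDF1 mice (20–23 g) were inoculated ip with 1 × 10⁶ P-388 leukemia cells on day 0. Compound was given ip once daily on days 1–14 in 0.05% Tween 80 vehicle, with a vehicle control group and 5-fluorouracil as positive control. Activity was scored as % T/C, average days survived treated/control, with >125% taken as significant.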"}, "Mus musculus [4]": {"tested_on": "Mus musculus", "assay": "Antitumor activity in CF1 mice bearing Ehrlich ascites carcinoma measured as survivors on day 9 at 5 mg/kg; 5/5"}, "Mus musculus [5]": {"tested_on": "Mus musculus", "assay": "Average days survived for treated / average days survived for control at 15 (mg/kg); 9.2/9.2"}, "Mus musculus [6]": {"tested_on": "Mus musculus", "assay": "Average days survived for treated / average days survived for control at 0.5 (mg/kg); 10.5/9.2"}, "Mus musculus [7]": {"tested_on": "Mus musculus", "assay": "Antitumor activity in CF1 mice bearing Ehrlich ascites carcinoma measured as percentage inhibition at 6 mg/kg", "summary_of_the_method": "(§3)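 Ehrlich ascites model in male CF1 mice (22–25 g): 2 × 10⁶ cells ip on day 0, ip dosing days 1–8, kill on day 9. Percent inhibition = 100 − [(treated volume × treated ascrit)/(control volume × control ascrit)]. Greater than 80% was taken as significant. Vehicle was 0.05% Tween 80, alone or with 5% absolute EtOH. 6-Mercaptopurine was the positive control.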"}, "Mus musculus [8]": {"tested_on": "Mus musculus", "assay": "Average days survived for treated / average days survived for control at 10 (mg/kg); 12.6/9.2"}, "Mus musculus [9]": {"tested_on": "Mus musculus", "assay": "Anti tumor activity in mice bearing lymphocytic leukemia P-388 at 0.5 mg/kg", "summary_of_the_method": "as §2"}, "Mus musculus [10]": {"tested_on": "Mus musculus", "assay": "Average days survived for treated / average days survived for control at 1 (mg/kg); 11/9.2"}, "Mus musculus [11]": {"tested_on": "Mus musculus", "assay": "Anti tumor activity in mice bearing lymphocytic leukemia P-388 at 5 mg/kg", "summary_of_the_method": "as §2"}, "Mus musculus [12]": {"tested_on": "Mus musculus", "assay": "Antitumor activity in CF1 mice bearing Ehrlich ascites carcinoma measured as ascites volume at 6 mg/kg", "summary_of_the_method": "(§4)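 Male CF1 mice (22–25 g) received 2 × 10⁶ Ehrlich carcinoma cells ip on day 0. Dosing was ip daily on days 1–8, with sacrifice on day 9. Ascites fluid volume per mouse and ascrit (packed cell volume) were measured for each group. Vehicle was 0.05% Tween 80, or 5% absolute EtOH in 0.05% Tween 80, used for both compound and control. 6-Mercaptopurine was the positive control.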"}, "Mus musculus [13]": {"tested_on": "Mus musculus", "assay": "Anti tumor activity in mice bearing lymphocytic leukemia P-388 at 20 mg/kg", "summary_of_the_method": "as §1"}, "Mus musculus [14]": {"tested_on": "Mus musculus", "assay": "Antitumor activity in CF1 mice bearing Ehrlich ascites carcinoma measured as ascites volume at 5 mg/kg", "summary_of_the_method": "as §4"}, "Mus musculus [15]": {"tested_on": "Mus musculus", "assay": "Average days survived for treated / average days survived for control at 20 (mg/kg); 3.6/9.2"}, "Mus musculus [16]": {"tested_on": "Mus musculus", "assay": "Antitumor activity in CF1 mice bearing Ehrlich ascites carcinoma measured as survivors on day 9 at 6 mg/kg; 5/6"}, "Mus musculus [17]": {"tested_on": "Mus musculus", "assay": "Antitumor activity in CF1 mice bearing Ehrlich ascites carcinoma measured as percent ascrit packed cell volume at 6 mg/kg", "summary_of_the_method": "as §4"}, "Mus musculus [18]": {"tested_on": "Mus musculus", "assay": "Antitumor activity in CF1 mice bearing Ehrlich ascites carcinoma measured as percent ascrit packed cell volume at 5 mg/kg", "summary_of_the_method": "as §4"}, "Mus musculus [19]": {"tested_on": "Mus musculus", "assay": "Antitumor activity in CF1 mice bearing Ehrlich ascites carcinoma measured as percentage inhibition at 5 mg/kg", "summary_of_the_method": "as §3"}, "Mus musculus [20]": {"tested_on": "Mus musculus", "assay": "Average days survived for treated / average days survived for control at 5 (mg/kg); 10.9/9.2"}, "Mus musculus [21]": {"tested_on": "Mus musculus", "assay": "Anti tumor activity in mice bearing lymphocytic leukemia P-388 at 10 mg/kg", "summary_of_the_method": "as §1"}, "Mus musculus [22]": {"tested_on": "Mus musculus", "assay": "Average days survived for treated / average days survived for control at 12 (mg/kg); 9/9.2"}, "Mus musculus [23]": {"tested_on": "Mus musculus", "assay": "Antitumor activity in 18 CF1 mice bearing Ehrlich ascites carcinoma measured as survivors on day 9 at 50 mg/kg; 16/18"}, "Mus musculus [24]": {"tested_on": "Mus musculus", "assay": "Antitumor activity in CF1 mice bearing Ehrlich ascites carcinoma measured as percentage inhibition at 50 mg/kg", "summary_of_the_method": "as §3"}, "Mus musculus [25]": {"tested_on": "Mus musculus", "assay": "Antitumor activity in CF1 mice bearing Ehrlich ascites carcinoma measured as percent ascrit packed cell volume at 50 mg/kg", "summary_of_the_method": "as §4"}, "Mus musculus [26]": {"tested_on": "Mus musculus", "assay": "Antitumor activity in CF1 mice bearing Ehrlich ascites carcinoma measured as ascites volume at 50 mg/kg", "summary_of_the_method": "as §4"}, "Mus musculus [27]": {"tested_on": "Mus musculus", "assay": "Antitumor activity in CF1 mice bearing Ehrlich ascites carcinoma measured as percentage inhibition at 1 mg/kg", "summary_of_the_method": "(§5)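 In the Ehrlich ascites model, male CF1 mice (22–25 g) received 2 × 10⁶ cells ip on day 0 and compound ip on days 1–8, with a vehicle of 0.05% Tween 80 ± 5% EtOH. Ascites volume and ascrit were taken on day 9. % inhibition = 100 − [(vol × ascrit, treated)/(vol × ascrit, control)], with >80% taken as significant.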"}, "Mus musculus [28]": {"tested_on": "Mus musculus", "assay": "Average days survived for treated / average days survived for control at 1 (mg/kg); 10.8/9.2"}, "Mus musculus [29]": {"tested_on": "Mus musculus", "assay": "Antitumor activity in CF1 mice bearing Ehrlich ascites carcinoma measured as percent ascrit packed cell volume at 1 mg/kg", "summary_of_the_method": "(§6)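 CF1 male mice (22–25 g) were inoculated ip with 2 × 10⁶ Ehrlich cells on day 0 and treated ip on days 1–8 in 0.05% Tween 80 or 5% EtOH/0.05% Tween 80 vehicle. On day 9 the mice were sacrificed, and the ascrit (packed cell volume) of the ascites fluid was determined.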"}, "Mus musculus [30]": {"tested_on": "Mus musculus", "assay": "Antitumor activity in CF1 mice bearing Ehrlich ascites carcinoma measured as survivors on day 9 at 12 mg/kg; 0/6"}, "Mus musculus [31]": {"tested_on": "Mus musculus", "assay": "Antitumor activity in CF1 mice bearing Ehrlich ascites carcinoma measured as ascites volume at 10 mg/kg", "summary_of_the_method": "(§7)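 Ehrlich ascites cells (2 × 10⁶) were implanted ip in male CF1 mice (22–25 g) on day 0. Dosing was ip on days 1–8 in 0.05% Tween 80 or 5% EtOH/0.05% Tween 80, with vehicle controls. Mice were killed on day 9, and ascites fluid volume per mouse was measured.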"}, "Mus musculus [32]": {"tested_on": "Mus musculus", "assay": "Antitumor activity in CF1 mice bearing Ehrlich ascites carcinoma measured as survivors on day 9 at 1 mg/kg; 6/6"}, "Mus musculus [33]": {"tested_on": "Mus musculus", "assay": "Antitumor activity in CF1 mice bearing Ehrlich ascites carcinoma measured as percent ascrit packed cell volume at 10 mg/kg", "summary_of_the_method": "as §6"}, "Mus musculus [34]": {"tested_on": "Mus musculus", "assay": "Antitumor activity in CF1 mice bearing Ehrlich ascites carcinoma measured as percentage inhibition at 10 mg/kg", "summary_of_the_method": "as §5"}, "Mus musculus [35]": {"tested_on": "Mus musculus", "assay": "Antitumor activity in CF1 mice bearing Ehrlich ascites carcinoma measured as ascites volume at 1 mg/kg", "summary_of_the_method": "as §7"}, "Mus musculus [36]": {"tested_on": "Mus musculus", "assay": "Antitumor activity in CF1 mice bearing Ehrlich ascites carcinoma measured as survivors on day 9 at 10 mg/kg; 5/6"}}, "data": [{"smiles": "O=C1C(Cl)=C(Cl)C(=O)c2[nH]ncc21", "values": [{"measurement": "T/C", "setting": "Mus musculus [1]", "result": 104, "unit": "%"}, {"measurement": "T/C", "setting": "Mus musculus [2]", "result": 98, "unit": "%"}, {"measurement": "T/C", "setting": "Mus musculus [3]", "result": 120, "unit": "%"}, {"measurement": "Survivors", "setting": "Mus musculus [4]", "result": 5}, {"measurement": "Average survival (days)", "setting": "Mus musculus [5]", "result": 9.2}, {"measurement": "Average survival (days)", "setting": "Mus musculus [6]", "result": 10.5}, {"measurement": "inhibition in vivo at 6 mg/kg", "setting": "Mus musculus [7]", "result": 85.4, "unit": "%"}, {"measurement": "Average survival (days)", "setting": "Mus musculus [8]", "result": 12.6}, {"measurement": "T/C", "setting": "Mus musculus [9]", "result": 114, "unit": "%"}, {"measurement": "Average survival (days)", "setting": "Mus musculus [10]", "result": 11}, {"measurement": "T/C", "setting": "Mus musculus [11]", "result": 118, "unit": "%"}, {"measurement": "ascites volume", "setting": "Mus musculus [12]", "result": 0.6, "unit": "ml mouse-1"}, {"measurement": "T/C", "setting": "Mus musculus [13]", "result": 39, "unit": "%"}, {"measurement": "ascites volume", "setting": "Mus musculus [14]", "result": 0.48, "unit": "ml mouse-1"}, {"measurement": "Average survival (days)", "setting": "Mus musculus [15]", "result": 3.6}, {"measurement": "Survivors", "setting": "Mus musculus [16]", "result": 5}, {"measurement": "packed cell volume", "setting": "Mus musculus [17]", "result": 24.1, "unit": "%"}, {"measurement": "packed cell volume", "setting": "Mus musculus [18]", "result": 4.5, "unit": "%"}, {"measurement": "inhibition in vivo at 5 mg/kg", "setting": "Mus musculus [19]", "result": 98.6, "unit": "%"}, {"measurement": "Average survival (days)", "setting": "Mus musculus [20]", "result": 10.9}, {"measurement": "T/C", "setting": "Mus musculus [21]", "result": 137, "unit": "%"}, {"measurement": "Average survival (days)", "setting": "Mus musculus [22]", "result": 9}]}, {"smiles": "Sc1ncnc2nc[nH]c12", "note": "[MERCAPTOPURINE ANHYDROUS]", "values": [{"measurement": "Survivors", "setting": "Mus musculus [23]", "result": 16}, {"measurement": "inhibition in vivo at 50 mg/kg", "setting": "Mus musculus [24]", "result": 96.3, "unit": "%"}, {"measurement": "packed cell volume", "setting": "Mus musculus [25]", "result": 10.5, "unit": "%"}, {"measurement": "ascites volume", "setting": "Mus musculus [26]", "result": 0.2, "unit": "ml mouse-1"}]}, {"smiles": "Cn1cc2c(n1)C(=O)C(Cl)=C(N1CC1)C2=O", "values": [{"measurement": "inhibition in vivo at 1 mg/kg", "setting": "Mus musculus [27]", "result": 72.9, "unit": "%"}, {"measurement": "Average survival (days)", "setting": "Mus musculus [28]", "result": 10.8}, {"measurement": "packed cell volume", "setting": "Mus musculus [29]", "result": 12.7, "unit": "%"}, {"measurement": "T/C", "setting": "Mus musculus [3]", "result": 117, "unit": "%"}, {"measurement": "Survivors", "setting": "Mus musculus [4]", "result": 5}, {"measurement": "Survivors", "setting": "Mus musculus [30]", "result": 0}, {"measurement": "ascites volume", "setting": "Mus musculus [31]", "result": 0.44, "unit": "ml mouse-1"}, {"measurement": "Survivors", "setting": "Mus musculus [32]", "result": 6}, {"measurement": "packed cell volume", "setting": "Mus musculus [33]", "result": 8.4, "unit": "%"}, {"measurement": "inhibition in vivo at 10 mg/kg", "setting": "Mus musculus [34]", "result": 96.3, "unit": "%"}, {"measurement": "ascites volume", "setting": "Mus musculus [35]", "result": 0.8, "unit": "ml mouse-1"}, {"measurement": "ascites volume", "setting": "Mus musculus [14]", "result": 0.7, "unit": "ml mouse-1"}, {"measurement": "packed cell volume", "setting": "Mus musculus [18]", "result": 36.2, "unit": "%"}, {"measurement": "inhibition in vivo at 5 mg/kg", "setting": "Mus musculus [19]", "result": 83.7, "unit": "%"}, {"measurement": "Survivors", "setting": "Mus musculus [36]", "result": 5}]}]}
